# Screening data as filed in PubChem.
# H9c2 TAG inh = inhibitors of triacylglycerol accumulation, primary screen, cell-based, uHTS, fluorescence, H9c2. H9c2 cells, Nile Red lipid (TAG) fluorescence; cells loaded with 200 µM oleic acid. inhibition, % at 12.5 µM. 230,000 tested, 0.66% active. AID 651582, 2012;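 active = pattern-corrected inhibition of lipid staining of at least 50% with the nuclear-stain viability signal not falling by more than 50%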;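 note: 0% = DMSO wells and 100% = triacsin C control wells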
# MC4R antagonist = MC4R antagonists of cAMP signaling, primary screen, cell-based, TR-FRET, antagonist arm of biased-ligand search; Melanocortin receptor 4 (Homo sapiens), P32245; MC4R-expressing cells, MTII-stimulated cAMP, LANCE TR-FRET; inhibition, % at 6.5 µM; 360,000 tested, 0.48% active;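 active = inhibition above its plate's cutoff, the mean of tested wells on that plate plus 3 SD, cut at about 29% in these data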;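 note: 0% = Melanotan II alone and 100% = Melanotan II plus saturating MCL0020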
# Target sequence (P32245 whole entry, looked up): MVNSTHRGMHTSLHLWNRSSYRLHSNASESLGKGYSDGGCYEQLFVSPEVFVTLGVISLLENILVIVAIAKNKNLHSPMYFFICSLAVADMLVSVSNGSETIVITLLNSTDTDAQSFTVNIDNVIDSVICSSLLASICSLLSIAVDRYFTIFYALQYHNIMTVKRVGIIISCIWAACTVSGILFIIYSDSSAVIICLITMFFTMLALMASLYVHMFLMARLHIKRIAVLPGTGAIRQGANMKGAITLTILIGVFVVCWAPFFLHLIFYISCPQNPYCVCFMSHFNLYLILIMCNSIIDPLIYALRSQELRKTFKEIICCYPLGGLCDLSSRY
#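 Assay system: human MC4R-expressing U2OS cells; reagent: Melanotan II stimulation of cells; dosing: 6.5 µM single dose; timing: compound 30 min, challenge 1 h, detection 1 h; signal: TR-FRET cAMP assay; replicates: one well per compound, no replicates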
# aDG glyco up = activators of alpha-DG glycosylation, primary screen, uHTS, Pro5-aDG cells, AlphaScreen; AID 624168, 2012; activation, % at 10 µM; 360,000 tested, 0.22% active; alpha-DG glycosylation AlphaScreen (IIH6); 0% Pro5, 100% B10-LARGE cell signal;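 active = activation of at least 8% versus controls, or a plate z-score of at least 8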;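 note: Pro5 are CHO cells carrying HIG-tagged alpha-DG that lacks glycosylation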
# NTR1 agonist = agonists of human NTR1, primary screen, imaging, U2OS cells, beta-arrestin-GFP, high content. AID 493036, 2011. NTR1-U2OS beta-arrestin-GFP spot imaging, agonist mode. activation, % at 20 µM. 330,000 tested, 0.17% active. Neurotensin receptor type 1 (Homo sapiens), P30989;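 active = activation at or above 40% of the spot to cytoplasm intensity ratio, with at least 20 cells analyzed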;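 note: 0% = DMSO without peptide and 100% = 100 nM NTR1 peptide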
# MC4R barr agon = MC4R agonists recruiting beta-arrestin, primary screen, cell-based, luminescence, agonist arm of biased-ligand search; U2OS MC4R beta-arrestin complementation; percent of melanotan II response, DMSO zero; activation, % at 8.9 µM; 360,000 tested, 0.98% active; AID 540308, 2011;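 active = activation above a per-plate cutoff, the mean activation of sample wells on that plate plus 3 SD, cut at about 8% in these data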
# Tb MetRS inh = T. brucei MetRS inhibitors, primary screen, biochemical, luminescence | methionyl-tRNA synthetase (Trypanosoma brucei brucei) | purified T. brucei MetRS, ATP depletion, Kinase-Glo luminescence | inhibition, % at 11.9 µM | 360,000 tested, 0.4% active | AID 624268, 2012;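 active = inhibition above a per-plate cutoff of the control wells' mean inhibition plus 3 SD, cut at about 5.5% in these data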;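 note: 0% = DMSO wells median and 100% = median of wells with control inhibitor compound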
#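 technique = Kinase-Glo luminescence, ATP depletion format | system = purified MetRS (methionyl-tRNA synthetase) enzyme from Trypanosoma brucei | timing = 15 min preincubation, 2 h reaction, all 25 °C | evaluation = percent inhibition versus plate control medians | dosing = single dose, 11.9 µM final nominal, 0.9% final DMSO | also added = substrates ATP, L-methionine and bulk Escherichia coli tRNA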
# MC4R barr ag = MC4R beta-arrestin agonists, retest, confirmation, cell-based, luminescence, U2OS; 2,400 tested, 31% active; shares compounds with MC4R barr agon; activation, % at 8.9 µM; U2OS MC4R beta-arrestin recruitment; scaled DMSO 0%, Melanotan II 100%;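 active = mean activation across replicates above the hit cutoff set in the earlier primary screen, cut at about 8% in these data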
# MOR DOR agonist = agonists of MOR-DOR heterodimerization, counter-screen for MC4R biased agonist project, cell-based, luminescence; shares compounds with MC4R barr agon; U2OS PathHunter beta-arrestin, beta-gal luminescence; percent of deltorphin B response, DMSO zero; activation, % at 9.2 µM; 2,400 tested, 5.8% active; AID 602194, 2012;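 active = mean activation across replicates exceeds the hit threshold derived in the earlier primary screen, cut at about 18% in these data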;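 note: 100% = deltorphin B at 0.9 µM final and 0% = DMSO alone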
# * = called active by the depositor; . = no result shown. Only some compounds are listed: those with a hit (about 2.4% of all), similar ones and a draw of the others.
SMILES,H9c2 TAG inh,MC4R antagonist,aDG glyco up,NTR1 agonist,MC4R barr agon,Tb MetRS inh,MC4R barr ag,MOR DOR agonist
OC(c1cccc(F)c1)c1ncc(-c2ccc3ccccc3c2)[nH]1 (configuration not stated),-20,7,0,.,-2,1,.,.
CCC(=O)Nc1sc(C(=O)Nc2ccccc2OC)c(C)c1C(=O)OC,.,5,0,4,11*,-1,3,3
CC(C)C[C@@H](CN1CCC[C@@H]1CN1C(=S)NC[C@@H]1Cc1ccc(O)cc1)N1C[C@H](Cc2ccc(O)cc2)N(CCc2ccccc2)C1=S,.,.,0,.,.,-2,.,.
CC12CCC3C(CCC4CC(O)CCC43C)C1CC(=O)C2 (configuration not stated),-9,4,0,.,1,-1,.,.
CCSc1ccc(C(=O)Nc2cccc(C)n2)cc1[N+](=O)[O-],.,4,0,1,36*,-1,-2,7
O=C(NC(c1ccc(Cl)cc1)c1cccnc1)C1CCN(CCOc2ccc(Cl)cc2Cl)CC1 (configuration not stated),11,4,0,.,18*,0,30*,13
Cc1cc(C)c2cc(C(=O)N3CCN(c4ncccc4C(F)(F)F)CC3)[nH]c2c1,.,6,0,6,12*,-1,1,4
COc1ccc(-c2cc(NC(C)=O)c3ncc(-c4ccc(F)cc4)n3c2)cc1OC,-28,14,0,.,22*,0,26*,6
O=C(N/N=C/c1ccccc1)c1ccc(-c2ccccc2)cc1,10,-2,0,1,3,0,.,.
O=C1CC(=O)N(CCNc2ncc(C(F)(F)F)cc2Cl)C(=O)N1,1,-6,0,-1,1,-1,.,.
CSCCC(NC(=O)c1cccc(C)c1)C(=O)OCC(=O)NC(=O)c1cccn1C (configuration not stated),.,11,0,0,-1,0,.,.
COc1cc(-c2cnc3c(NC=O)cc(-c4cccc(C(F)(F)F)c4)cn23)cc(OC)c1OC,28,-1,0,.,18*,0,7,5
COC(=O)/C=C1\OCc2cccc(C)c21,.,.,0,.,.,-1,.,.
CC(C)(C)c1nn(-c2ccccc2)c2[nH]c(=O)c(CNCc3ccc4c(c3)OCO4)cc12,.,6,0,4,16*,0,14*,10
COc1cc(OC)cc(C2=Cc3ccc(OC)cc3C(CC(C)=O)N2c2ccc(-c3cccs3)cc2)c1 (configuration not stated),.,.,0,.,.,-1,.,.
O=C(C(O)c1ccccc1)N1CCN(S(=O)(=O)c2ccc(C(F)(F)F)cc2)CC1 (configuration not stated),.,.,0,.,.,-1,.,.
Cc1ccccc1-c1nnc(NC(=O)CSc2nc3ccccc3s2)s1,-1,0,0,5,16*,-1,10*,4
CC(=O)NCCNc1nc2cc(-c3ccccc3C)sc2c(=O)n1C,7,7,0,.,-3,0,.,.
OCCN(CCO)c1ccc(C(c2ccccc2Cl)c2ccc(N(CCO)CCO)cc2Cl)c(Cl)c1,.,9,0,34,14*,2,9.6*,3
CC(=O)Nc1cc(-c2cccc(C(=O)N(C)C)c2)cn2c(-c3ccc(C(C)=O)cc3)cnc12,6,21,0,.,11*,0,6,1
Cc1ccc(NC(=O)C(C)OC(=O)CCC2CCCCC2)cc1 (configuration not stated),12,7,0,0,11*,0,3,6
O=C(Nc1ccc(F)cc1)C(c1cc2ccccc2o1)N1CCN(c2ccncc2)CC1 (configuration not stated),.,.,0,.,.,0,.,.
